Consider one compound from ChEMBL document CHEMBL1629459, “Microarray and molecular analyses of the azole resistance mechanism in Candida glabrata oropharyngeal isolates” (2010).

Holding throughout (format): functional
For assay [1], the system named is Nakaseomyces glabratus. The assay can be described thus: Antifungal activity against Candida glabrata isolate Cg15S. Put shortly: (§1)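 Fluconazole susceptibility by modified CLSI (NCCLS) broth microdilution. Medium was buffered RPMI with 2% glucose added. Inoculum was 250 cells per well, incubated at 37°C for 48 h. MIC was read as the concentration giving 80% growth reduction (MIC80). Clinical oropharyngeal isolates were cultured on YPD or on minimal medium (yeast nitrogen base plus 2% glucose).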

The subject of assay [2] is Nakaseomyces glabratus. The assay can be described thus: Antifungal activity against Candida glabrata isolate Cg4R with CgPDR1 S391L mutant. The gist of the method:
as §1

The subject of assay [3] is Nakaseomyces glabratus. In words: Antifungal activity against Candida glabrata isolate Cg8R with CgPDR1 W297S. Put shortly: as §1
Assay [4] concerns Nakaseomyces glabratus. In words: Antifungal activity against Candida glabrata isolate Cg14R with CgPDR1 N764I mutant. The gist of the method: as §1
Assay [5] concerns Nakaseomyces glabratus. The assay can be described thus: Antifungal activity against Candida glabrata isolate Cg5S. The gist of the method:
as §1

Assay [6] has as its system Nakaseomyces glabratus. In words: Antifungal activity against Candida glabrata isolate Cg6R with CgPDR1 G943S mutant. The gist of the method:
as §1

The test system of assay [7] is Nakaseomyces glabratus. The assay can be described thus: Antifungal activity against Candida glabrata isolate Cg18R with CgPDR1 L344S mutant. The gist of the method:
as §1

The test system of assay [8] is Nakaseomyces glabratus. The assay can be described thus: Antifungal activity against Candida glabrata isolate Cg16R with CgPDR1 R772I mutant. The gist of the method: as §1
Assay [9] deals with Nakaseomyces glabratus. In words: Antifungal activity against Candida glabrata isolate Cg22R with CgPDR1 L280F mutant. Put shortly: as §1
The subject of assay [10] is Nakaseomyces glabratus. In words: Antifungal activity against Candida glabrata isolate Cg7S. Put shortly: as §1
Assay [11] deals with Nakaseomyces glabratus. In words: Antifungal activity against Candida glabrata isolate Cg3S. The gist of the method: as §1
Assay [12] relates to Nakaseomyces glabratus. The assay can be described thus: Antifungal activity against Candida glabrata isolate Cg1S. Put shortly: as §1
Assay [13] concerns Nakaseomyces glabratus. The assay can be described thus: Antifungal activity against Candida glabrata isolate Cg11S. Put shortly: as §1
For assay [14], the system named is Nakaseomyces glabratus. In words: Antifungal activity against Candida glabrata isolate Cg17S. Put shortly:
as §1

Assay [15] has as its system Nakaseomyces glabratus. The assay can be described thus: Antifungal activity against Candida glabrata isolate Cg2R with CgPDR1 F575L mutant. Put shortly:
as §1

Assay [16] concerns Nakaseomyces glabratus. The assay can be described thus: Antifungal activity against Candida glabrata isolate Cg21S. The gist of the method:
as §1

Assay [17] relates to Nakaseomyces glabratus. In words: Antifungal activity against Candida glabrata isolate Cg13S. The gist of the method: as §1
For assay [18], the system named is Nakaseomyces glabratus. In words: Antifungal activity against Candida glabrata isolate Cg12R with CgPDR1 G348A mutant. Put shortly: as §1

SMILES strings stand for the structures. In brackets after ≈: the same amount, converted by molar mass.

By MIC80 is commonly meant an inhibitory concentration at the 80% level, which refers to growth in some studies and to a panel of isolates in others. Lower therefore signals greater potency. `OC(Cn1cncn1)(Cn1cncn1)c1ccc(F)cc1F` [FLUCONAZOLE]: the MIC80 in the assay with Nakaseomyces glabratus [1] was found to be 16 µg/mL (≈ 52.2 µM); with Nakaseomyces glabratus [2], 256 µg/mL (≈ 836 µM); with Nakaseomyces glabratus [3] it was 512 µg/mL (≈ 1670 µM); in the assay with Nakaseomyces glabratus [4], 256 µg/mL (≈ 836 µM); with Nakaseomyces glabratus [5], 32 µg/mL (≈ 104 µM); with Nakaseomyces glabratus [6] it was 256 µg/mL (≈ 836 µM). In addition, the MIC80 in the assay on Nakaseomyces glabratus [7] amounted to 256 µg/mL (≈ 836 µM); against Nakaseomyces glabratus [8] it was 128 µg/mL (≈ 418 µM); in the assay on Nakaseomyces glabratus [9] it was 256 µg/mL (≈ 836 µM); in the assay on Nakaseomyces glabratus [10], 32 µg/mL (≈ 104 µM); against Nakaseomyces glabratus [11], 32 µg/mL (≈ 104 µM); in the assay on Nakaseomyces glabratus [12], 16 µg/mL (≈ 52.2 µM). Moreover, the MIC80 came to 32 µg/mL (≈ 104 µM) in the assay with Nakaseomyces glabratus [13]; 32 µg/mL (≈ 104 µM) in the assay on Nakaseomyces glabratus [14]; 128 µg/mL (≈ 418 µM) in the assay with Nakaseomyces glabratus [15]; 32 µg/mL (≈ 104 µM) in the assay with Nakaseomyces glabratus [16]; 64 µg/mL (≈ 209 µM) against Nakaseomyces glabratus [17]; 256 µg/mL (≈ 836 µM) in the assay on Nakaseomyces glabratus [18].
